{
  "source": "paper PMC9008867",
  "about": "(Therapeutic Advances in Medical Oncology, 2022)",
  "key": {"XPO1": {"test_system": "XPO1", "test": "XPO1 mRNA expression in PBMCs/leukocytes by qRT-PCR pre and post dose", "format": "in vivo, human", "conditions": "40 and 50 mg/m^2, 10 patients assessed"}, "[1]": {"test_system": "Asian patients with advanced or metastatic malignancies", "test": "Adverse events", "format": "in vivo, human", "conditions": "Schedule 2; patients n (%)", "outline": "(§1)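 Test compound given orally by schedule. Schedule 1: Mon/Thu, 28-day cycle. Schedule 2: Mondays weekly, 28-day cycle. Schedule 3: Mon/Wed for 2 of 3 weeks, 21-day cycle. Schedule 4: Mon/Wed/Fri, 28-day cycle. All patients received anorexia/nausea prophylaxis. AEs were recorded up to 30 days after the last dose and graded every 2 weeks for cycles 1–2, then every 4 weeks.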"}, "[2]": {"test_system": "metastatic castration-resistant prostate cancer", "conditions": "eight patients with measurable disease at baseline; cited from earlier work"}, "[3]": {"test_system": "relapsed or refractory diffuse large B cell lymphoma", "conditions": "relapsed or refractory DLBCL; cited from earlier work"}, "[4]": {"test_system": "Asian patients with advanced or metastatic malignancies", "test": "Phase 1a 3 + 3 dose escalation: DLT, MTD, RP2D, tolerability, deaths", "format": "in vivo, human", "outline": "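Modified 3+3 design: ≥3 patients per cohort, expanded to six after one DLT; DLTs were assessed in cycle 1. DLT was possibly drug-related grade ≥3 nonhaematological toxicity (not reversible asymptomatic electrolyte changes or hair loss). Haematological DLT: grade 4 neutropenia ≥7 days, febrile neutropenia, or grade ≥3 thrombocytopenia with bleeding. 2/6 DLTs set the MTD; RP2D was the next lower level. Deaths were counted within 30 days of last dose.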"}, "[5]": {"test": "Plasma selinexor pharmacokinetics", "format": "in vivo, human"}, "[6]": {"test_system": "Asian patients with advanced or metastatic malignancies", "test": "Adverse events", "format": "in vivo, human", "conditions": "Schedule 3; patients n (%)", "outline": "as §1"}, "[7]": {"conditions": "Schedule 2, 70 mg/m^2 once a week, six patients"}, "[8]": {"conditions": "Schedule 3, 50 mg/m^2, subsequent four patients"}},
  "data": [
    {"smiles": "O=C(/C=C\\n1cnc(-c2cc(C(F)(F)F)cc(C(F)(F)F)c2)n1)NNc1cnccn1", "note": "[selinexor]", "values": [
      {"measurement": "patients with at least twofold induction of XPO1 mRNA", "setting": "XPO1; 4 h post dose", "value": "nine"},
      {"measurement": "patients with greater than twofold mRNA increases in XPO1", "setting": "XPO1; 8 h post dose", "value": "all 10 patients"},
      {"measurement": "Abdominal discomfort, Any grade", "setting": "[1]", "value": "4 (23.52) %"},
      {"measurement": "Abdominal discomfort, G1/G2", "setting": "[1]", "value": "4 (23.52) %"},
      {"measurement": "Anaemia, Any grade", "setting": "[1]", "value": "6 (35.29) %"},
      {"measurement": "Anorexia, Any grade", "setting": "[1]", "value": "10 (58.8) %"},
      {"measurement": "Back pain, Any grade", "setting": "[1]", "value": "1 (5.88) %"},
      {"measurement": "Constipation, Any grade", "setting": "[1]", "value": "1 (5.88) %"},
      {"measurement": "Diarrhoea, Any grade", "setting": "[1]", "value": "3 (17.64) %"},
      {"measurement": "Edema, Any grade", "setting": "[1]", "value": "1 (5.88) %"},
      {"measurement": "Fatigue, Any grade", "setting": "[1]", "value": "14 (82.35) %"},
      {"measurement": "Hypokalaemia, Any grade", "setting": "[1]", "value": "2 (11.76) %"},
      {"measurement": "Hypomagnesemia, Any grade", "setting": "[1]", "value": "5 (29.41) %"},
      {"measurement": "Hyponatremia, Any grade", "setting": "[1]", "value": "11 (64.70) %"},
      {"measurement": "Hypophosphatemia, Any grade", "setting": "[1]", "value": "3 (17.64) %"},
      {"measurement": "Hypotension, Any grade", "setting": "[1]", "value": "1 (5.88) %"},
      {"measurement": "Intention tremor, Any grade", "setting": "[1]", "value": "1 (5.88) %"},
      {"measurement": "Mucositis, Any grade", "setting": "[1]", "value": "1 (5.88) %"},
      {"measurement": "Nausea, Any grade", "setting": "[1]", "value": "11 (64.70) %"},
      {"measurement": "Neutropenia, Any grade", "setting": "[1]", "value": "2 (11.76) %"},
      {"measurement": "Palpitation, Any grade", "setting": "[1]", "value": "1 (5.88) %"},
      {"measurement": "Pneumonitis, Any grade", "setting": "[1]", "value": "1 (5.88) %"},
      {"measurement": "Raised amylase/lipase, Any grade", "setting": "[1]", "value": "1 (5.88) %"},
      {"measurement": "Raised amylase/lipase, G1/G2", "setting": "[1]", "value": "1 (5.88) %"},
      {"measurement": "Thrombocytopenia, Any grade", "setting": "[1]", "value": "6 (35.29) %"},
      {"measurement": "Vomiting, Any grade", "setting": "[1]", "value": "7 (41.17) %"},
      {"measurement": "Weight loss, Any grade", "setting": "[1]", "value": "5 (29.41) %"},
      {"measurement": "patients achieving partial response", "setting": "[2]", "value": 25, "unit": "%"},
      {"measurement": "patients achieving stable disease as best radiographic response", "setting": "[2]", "value": 50, "unit": "%"},
      {"measurement": "complete response rate", "setting": "[3]", "value": 13, "unit": "%"},
      {"measurement": "tolerability", "setting": "[4]; 40 mg/m^2 given 2 out of 3 weeks, Asian patient cohort", "value": "most tolerable"},
      {"measurement": "DLTs", "setting": "[4]; Schedule 1, 40 mg/m^2 twice-a-week continuous, six patients", "value": "no DLTs were observed"},
      {"measurement": "patients with DLTs", "setting": "[4]; Schedule 2, 50 mg/m^2 once a week, three patients", "value": "none of the three patients"},
      {"measurement": "DLTs", "setting": "[4]; Schedule 2, 60 mg/m^2 once a week, three patients", "value": "did not show any DLTs"},
      {"measurement": "patients with grade 3 fatigue that persisted for more than 5 days", "setting": "[4]; Schedule 2, 70 mg/m^2 once a week, additional four patients", "value": "one patient"},
      {"measurement": "patients with grade 3 thrombocytopenia", "setting": "[4]; [7]", "value": "one patient"},
      {"measurement": "patients with grade 3 vomiting", "setting": "[4]; [7]", "value": "one patient"},
      {"measurement": "patients developing DLTs", "setting": "[4]; Schedule 3, 40 mg/m^2 twice a week 2 out of 3 weeks", "value": "0/3"},
      {"measurement": "patients with G3 fatigue", "setting": "[4]; Schedule 3, 50 mg/m^2, first six patients", "value": "one out of six patients"},
      {"measurement": "patients with G3 dehydration from loss of appetite", "setting": "[4]; [8]", "value": "One out of the subsequent four patients"},
      {"measurement": "patients with G3 hyponatremia", "setting": "[4]; [8]", "value": "one other patient"},
      {"measurement": "patients with G3 diarrhoea and G3 syncope", "setting": "[4]; Schedule 4, 16 mg/m^2 three times a week continuous", "value": "two out of five patients"},
      {"measurement": "patients developing DLTs (G3 fatigue and G3 septicaemia)", "setting": "[4]; Schedule 4, 20 mg/m^2 three times a week continuous", "value": "two out of six patients"},
      {"measurement": "tolerability of schedule", "setting": "[4]; Schedule 4, three-times-a-week continuous dosing", "value": "deemed intolerable"},
      {"measurement": "deaths within 30 days of the last study drug administration", "setting": "[4]; phase 1a cohort, none related to the study drug", "value": "eight"},
      {"measurement": "RP2D, flat dose", "setting": "[4]; twice a week with a 1-week drug holiday every 3-week cycle", "value": 60, "unit": "mg"},
      {"measurement": "AUC0-8 dose proportionality", "setting": "[5]; among 40, 50 and 60 mg/m^2 doses", "value": "dose-proportional"},
      {"measurement": "predose concentrations after multiple doses", "setting": "[5]; cycle 1 day 15 or cycle 2 day 8/day 15", "value": "either 0 or close to 0"},
      {"measurement": "AUC(0-t)", "setting": "[5]; human, plasma, oral, 40 mg/m2", "value": "5340 ± 1540", "unit": "ng·h/mL"},
      {"measurement": "Cmax", "setting": "[5]; human, plasma, oral, 40 mg/m2", "value": "567 ± 159", "unit": "ng/mL"},
      {"measurement": "Tmax", "setting": "[5]; human, plasma, po, 60 mg/m2", "value": "1 to 4", "unit": "h"},
      {"measurement": "mean T1/2", "setting": "[5]; oral, 40-60 mg/m^2", "value": "~ 6 h"},
      {"measurement": "Abdominal discomfort, Any grade", "setting": "[6]", "value": "3 (20) %"},
      {"measurement": "Abdominal discomfort, G1/G2", "setting": "[6]", "value": "3 (20) %"},
      {"measurement": "Anaemia, Any grade", "setting": "[6]", "value": "3 (20) %"},
      {"measurement": "Anorexia, Any grade", "setting": "[6]", "value": "11 (73.33) %"},
      {"measurement": "Conjunctivitis, Any grade", "setting": "[6]", "value": "1 (6.66) %"},
      {"measurement": "Constipation, Any grade", "setting": "[6]", "value": "1 (6.66) %"},
      {"measurement": "Dehydration, Any grade", "setting": "[6]", "value": "2 (13.33) %"},
      {"measurement": "Diarrhoea, Any grade", "setting": "[6]", "value": "5 (33.33) %"},
      {"measurement": "Dry skin, Any grade", "setting": "[6]", "value": "1 (6.66) %"},
      {"measurement": "Dysgeusia, Any grade", "setting": "[6]", "value": "2 (13.33) %"},
      {"measurement": "Edema, Any grade", "setting": "[6]", "value": "1 (6.66) %"},
      {"measurement": "Fatigue, Any grade", "setting": "[6]", "value": "13 (86.66) %"},
      {"measurement": "Giddiness, Any grade", "setting": "[6]", "value": "2 (13.33) %"},
      {"measurement": "Hypocalcaemia, Any grade", "setting": "[6]", "value": "1 (6.66) %"},
      {"measurement": "Hypokalaemia, Any grade", "setting": "[6]", "value": "4 (26.66) %"},
      {"measurement": "Hypomagnesemia, Any grade", "setting": "[6]", "value": "6 (40) %"},
      {"measurement": "Hyponatremia, Any grade", "setting": "[6]", "value": "13 (86.66) %"},
      {"measurement": "Hypophosphatemia, Any grade", "setting": "[6]", "value": "6 (40) %"},
      {"measurement": "Increased flatulence, Any grade", "setting": "[6]", "value": "1 (6.66) %"},
      {"measurement": "Increased flatulence, G1/G2", "setting": "[6]", "value": "1 (6.66) %"},
      {"measurement": "Lethargy, Any grade", "setting": "[6]", "value": "1 (6.66) %"},
      {"measurement": "Nausea, Any grade", "setting": "[6]", "value": "4 (26.66) %"},
      {"measurement": "Thrombocytopenia, Any grade", "setting": "[6]", "value": "4 (26.66) %"},
      {"measurement": "Vomiting, Any grade", "setting": "[6]", "value": "5 (33.33) %"},
      {"measurement": "Weight loss, Any grade", "setting": "[6]", "value": "4 (26.66) %"}
    ]}
  ]
}
